According to ChEMBL document CHEMBL1681766, “Structure and property based design of factor Xa inhibitors: pyrrolidin-2-ones with aminoindane and phenylpyrrolidine P4 motifs” (Bioorg Med Chem Lett, 2011):

Legend:
Assay type in all cases: ADME, organism-based
[1] = Plasma clearance in iv/po dosed Sprague-Dawley rat
Procedure, shortened: (§1)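 Male Sprague-Dawley rats dosed by intravenous and by oral routes. Pharmacokinetic parameters are derived from these studies.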

[2] = Half life in iv/po dosed Sprague-Dawley rat; details: in vivo; procedure, shortened: as §1
[3] = Volume of distribution at steady state in iv/po dosed Sprague-Dawley rat; details: in vivo, read-out: Vdss; procedure, shortened: as §1
[4] = Oral bioavailability in Sprague-Dawley rat; details: in vivo; procedure, shortened: as §1

clearance [1]	half-life [2]	Vd [3]	bioavailability [4]	Compound
7.6 mL/min/kg	3.4 h	1.7 L/kg	27%	CN(C)[C@@H]1CCc2cc(N3CC[C@H](NS(=O)(=O)c4ccc5cc(Cl)ccc5c4)C3=O)ccc21
2.8 mL/min/kg	7.5 h	1.7 L/kg	38%	O=C1[C@@H](NS(=O)(=O)c2ccc3cc(Cl)ccc3c2)CCN1c1ccc([C@@H]2CCCN2)cc1F
2.6 mL/min/kg	10.2 h	1.9 L/kg	25%	O=C1[C@@H](NS(=O)(=O)c2ccc3cc(Cl)ccc3c2)CCN1c1ccc([C@H]2CCCN2)cc1F
6 mL/min/kg	4.4 h	2 L/kg	61%	CN(C)[C@H]1CCc2cc(N3CC[C@H](NS(=O)(=O)c4ccc5cc(Cl)ccc5c4)C3=O)ccc21
			> 10%	CN[C@@H](C)c1ccc(N2CC[C@H](NS(=O)(=O)c3ccc4cc(Cl)ccc4c3)C2=O)c(F)c1
9.5 mL/min/kg	1.7 h	1.1 L/kg	57%	CN(C)C1CCc2cc(N3CC[C@H](NS(=O)(=O)/C=C/c4ccc(Cl)s4)C3=O)ccc21 (mixture of isomers)
2.2 mL/min/kg	5.4 h	0.9 L/kg		CNC1CCc2cc(N3CC[C@H](NS(=O)(=O)/C=C/c4ccc(Cl)s4)C3=O)ccc21 (mixture of isomers)
2.5 mL/min/kg	12.4 h	2.4 L/kg	25%	CNC1CCc2cc(N3CC[C@H](NS(=O)(=O)c4ccc5cc(Cl)ccc5c4)C3=O)ccc21 (mixture of isomers)
11 mL/min/kg	1.4 h	0.8 L/kg	41%	CN1CCCC1c1ccc(N2CC[C@H](NS(=O)(=O)/C=C/c3ccc(Cl)s3)C2=O)c(F)c1 (mixture of isomers)
2.8 mL/min/kg	3.4 h	0.7 L/kg	52%	O=C1[C@@H](NS(=O)(=O)/C=C/c2ccc(Cl)s2)CCN1c1ccc(C2CCCN2)cc1F (mixture of isomers)
2.7 mL/min/kg	9 h	1.9 L/kg	24%	O=C1[C@@H](NS(=O)(=O)c2ccc3cc(Cl)ccc3c2)CCN1c1ccc(C2CCCN2)cc1F (mixture of isomers)
1.3 mL/min/kg	11 h	0.8 L/kg	< 1%	O=C1[C@@H](NS(=O)(=O)c2ccc3c(Cl)c[nH]c3c2)CCN1c1ccc(C2CCCN2)cc1F (mixture of isomers)
